Assay outcomes: PubChem BioAssay, several laboratories
GSTO1 counter = counter-screen for RBBP9 inhibitors: inhibitors of human GSTO1 | P78417 | recombinant GSTO1, activity-based probe fluorescence polarization | inhibition, % at 5.96 µM | hit rate 1.1% among 300,000 | AID 1974;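 active = inhibition above the campaign mean inhibition plus 3 SD, cut at about 35% in these data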;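 note: 0% = GSTO1-1 with DMSO and 100% = wells lacking GSTO1-1 enzyme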
TCR CD3 inh = blocks the human TCR-CD3 interaction | inhibition, % at 9.4 µM | TAMRA-labeled TCR probe fluorescence, biochemical | AID 651800 | hit rate 0.37% among 360,000; in the data active = inhibition above about 19%;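 note: recombinant mutant TCR 2C K166C tagged with TAMRA read by polarization; 0% = receptor in buffer alone and 100% = receptor with positive control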
Apaf-1 inh = blocks human Apaf-1 apoptosome activity | O14727 | reconstituted apoptosome caspase-3 activity, DEVD-Rh110 fluorescence | inhibition, % at 20 µM | hit rate 0.71% among 330,000 | AID 489030; active = inhibition of at least 40% at 20 µM;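 note: plate controls were DMSO wells for no effect and DEVD-CHO caspase inhibitor wells for full effect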
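Assay system – apoptosome proteins · Medium – Hepes buffer, pH 7.5 · Also added – cytochrome c with DEVD-Rh110 · Timing – 30 min compound preincubation, 50 min activation, room temperature · Detection – Rh110 fluorescence, excitation 480 nm, emission 540 nm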
TDP2 absorb = TDP2 (human) inhibition, absorbance primary screen; O95551; recombinant TDP2, T5PNP hydrolysis, p-nitrophenol absorbance 415 nm; inhibition, % at 12.8 µM; hit rate 0.34% among 370,000;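 active = inhibition above the mean of all tested compounds plus 3 SD, set per campaign, cut at about 25% in these data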;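 note: 0% = DMSO with enzyme and 100% = buffer with substrate but no TDP2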
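test system = human TDP2 enzyme | input = TDP2 enzyme at 120 nM final | medium = 50 mM Tris-HCl pH 7.5 with Mg2+, KCl, DTT, BSA | also added = T5PNP substrate, 5 mM | times = 2 h at 37 °C | technique = epi absorbance | benchmarks = high control without enzyme, low control DMSO plus TDP2 | replication = each compound tested once, singlicate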
SIAE primary = inhibitors of human sialic acid acetylesterase SIAE. SIAE FP-Rh probe binding, fluorescence polarization. inhibition, % at 9.66 µM. hit rate 0.69% among 370,000. AID 1053197. Q9HAT2;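 active = inhibition above a cutoff: mean of compounds within the control limits plus 3 SD of those, cut at about 17% in these data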;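 note: 0% = plate median of compound wells and 100% = probe without SIAE protein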
Target sequence (Q9HAT2 whole entry, looked up): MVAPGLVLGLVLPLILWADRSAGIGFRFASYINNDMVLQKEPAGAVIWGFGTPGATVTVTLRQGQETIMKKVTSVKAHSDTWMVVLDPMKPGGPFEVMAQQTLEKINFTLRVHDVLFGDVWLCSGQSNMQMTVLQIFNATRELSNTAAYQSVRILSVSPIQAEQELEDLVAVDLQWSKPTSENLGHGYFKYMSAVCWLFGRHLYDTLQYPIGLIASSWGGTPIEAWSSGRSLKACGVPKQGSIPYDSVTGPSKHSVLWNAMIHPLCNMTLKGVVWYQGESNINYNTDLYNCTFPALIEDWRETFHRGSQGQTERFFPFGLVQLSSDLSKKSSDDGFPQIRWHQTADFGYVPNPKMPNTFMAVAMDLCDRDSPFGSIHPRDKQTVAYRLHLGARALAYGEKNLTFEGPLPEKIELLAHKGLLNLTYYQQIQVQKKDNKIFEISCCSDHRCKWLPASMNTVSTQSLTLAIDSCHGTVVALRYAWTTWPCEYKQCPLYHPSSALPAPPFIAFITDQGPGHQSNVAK
PAD4 inh = PAD4 (human) enzyme inhibition; recombinant PAD4, RCA probe fluorescence polarization; inhibition, % at 6.36 µM; hit rate 0.41% among 330,000;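 active = percent inhibition above a cutoff equal to the mean of all tested compounds plus 3 SD, cut at about 15% in these data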;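 note: 0% = PAD4 with RCA probe and DMSO and 100% = probe without PAD4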
Apaf-1 inh conf = confirmation of Apaf-1 inhibitors; shares compounds with Apaf-1 inh; reconstituted apoptosome, caspase-3 DEVD-Rh110 fluorescence; inhibition, % at 20 µM; hit rate 25% among 1,800; AID 504614;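 active = mean inhibition of at least 40% at 20 µM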;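 note: plate controls were DMSO wells for no effect and DEVD-CHO caspase inhibitor control wells for full effect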
Rh110 interf inh = counter-screen for Apaf-1 inhibitors: fluorescence interference | shares compounds with Apaf-1 inh | Rh110 fluorescence interference, quenched caspase reaction | activation (fluorescence interference), % at 20 µM | 1,800 tested, under 10 active;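 active = signal rise of 40% or more at 20 µM, treated as a fluorescence artifact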
Fluor interf inh = Apaf-1 inhibitor counter-screen fluorescence artifact; shares compounds with Apaf-1 inh; fluorescence interference counterscreen, Apaf-1 assay format; IC50, µM; 460 tested, under 10 active; AID 588538; call rule not given here
Numbers without * were called inactive; nt = not tested or not shown. Shown are actives, neighbours in structure and some others; about 2.4% of the full set was active somewhere.

SMILES	GSTO1 counter	TCR CD3 inh	Apaf-1 inh	TDP2 absorb	SIAE primary	PAD4 inh	Apaf-1 inh conf	Rh110 interf inh	others
O=C1C(Cl)=C(N2CCCCC2)C(=O)C(Cl)=C1c1cnc(N2CCCCC2)s1	nt	nt	47.7*	nt	nt	nt	25.5	6.4
O=C(CN1CCN(S(=O)(=O)c2ccc(Br)s2)CC1)N1CCc2ccccc21	nt	5.3	nt	7.4	-6.9	nt	nt	nt
COc1ccc(/C=N/NC(=O)c2nn(-c3ccccc3)c(=O)c3c(N)scc23)cc1	53.4*	7.3	60.5*	20.3	11.3	10.5	40.2*	1.5	Fluor interf inh=>100
CN(C)C(=O)c1ccc(NC(=O)c2sccc2-c2ccccc2)cc1	2.2	4.3	44.9*	-11.4	1.9	-1.0	31.5	0.7
O=C(CCn1c2c(c3ccccc31)CCCC2)NNC(=O)c1ccc(Cl)c([N+](=O)[O-])c1	-1.6	1.6	88.6*	-5.2	-1.8	-3.7	87.1*	7.8	Fluor interf inh=>100
CCN1CCN(S(=O)(=O)c2ccc(Cl)c(C(=O)N(C)Cc3cccc(Cl)c3Cl)c2)CC1	-7.7	2.4	42.6*	-1.3	1.4	5.3	30.5	-0.5
CCC(C)(C)c1ccc(OCCCC[n+]2cccc(C)c2C)c(C(C)(C)CC)c1	-3.5	-5.1	68.8*	-8.4	-0.3	2.5	54.0*	19.4	Fluor interf inh=>100
COc1ccccc1C(=O)NNC(=O)c1cc2ccccc2cc1O	nt	12.0	nt	4.2	5.2	nt	nt	nt
Cc1cc(C)c(S(=O)(=O)/N=C2/C=C(SCC(=O)O)C(=O)c3ccccc32)cc1C	nt	nt	72.4*	nt	nt	nt	55.1*	-1.6	Fluor interf inh=>100
COc1ccc(C)cc1NC(=O)C(OC(=O)CNC(=O)c1ccc(Br)cc1)c1ccccc1 (stereo not drawn)	1.3	-2.1	10.1	-7.9	7.2	-6.2	nt	nt
Cc1ccc(-c2csc3nc4c5ccccc5c(NCCCN(C)C)nn4c(=O)c23)cc1	-11.5	-0.7	41.9*	-13.5	-10.3	-5.9	57.7*	11.6	Fluor interf inh=>100
CN(C)c1cc(N/N=C/c2ccccc2C(F)(F)F)nc(N(C)C)n1	22.8	3.8	56.2*	21.7	3.1	-9.1	50.8*	0.3	Fluor interf inh=>100
O=C(O)CSCC(=O)Nc1ccc(Cl)cc1C(F)(F)F	8.1	-0.5	4.1	13.0	-3.9	-4.2	nt	nt
CCOC(=O)N1CCN(C(=O)CN2C(=O)NC(C)(c3ccc4ccccc4c3)C2=O)CC1 (stereo not drawn)	nt	-4.1	-2.8	3.3	-8.2	3.0	nt	nt
C#CCOCCOCCOCCNc1nc(N2CCN(C(=O)[C@H]([C@@H](C)CC)n3cc([C@@H](N)CC(C)C)nn3)CC2)nc(N2CCN(C(=O)[C@H](Cc3cc4ccccc4[nH]3)n3cc([C@@H](N)Cc4ccc(O)cc4)nn3)CC2)n1	5.1	nt	56.4*	nt	nt	-3.4	6.6	-1.0
COc1ccc(CN2C=C3C(=O)C(C)(OC(=O)C4CCCC4)C(=O)C=C3C=C2c2ccsc2)cc1 (stereo not drawn)	32.6	-4.6	20.3	5.1	7.5	-14.2	nt	nt
C#CCOCCOCCOCCNc1nc(N2CCN(C(=O)C([C@@H](C)O)n3cc([C@@H](N)CCCCN)nn3)CC2)nc(N2CCN(C(=O)[C@H](CCCN=C(N)N)n3cc(C(N)[C@@H](C)CC)nn3)CC2)n1 (stereo partly drawn)	nt	nt	46.2*	nt	nt	-1.0	-2.9	-3.1
C[C@H]1CN([C@@H](C)CO)C(=O)c2cccc(NC(=O)Nc3ccc(C(F)(F)F)cc3)c2O[C@@H]1CN(C)C(=O)Nc1ccc(F)cc1	nt	4.5	21.0	1.9	-56.0	1.2	nt	nt
N#CCCCc1cc2cc(F)ccc2cn1	nt	4.5	-1.7	-4.2	3.0	2.1	nt	nt
COC(=O)C1=C(C)N(Cc2ccccc2)C(=NCc2ccccc2)N[C@H]1c1cccc(F)c1	2.4	3.1	41.2*	-9.2	-2.4	-7.6	17.6	9.6
Fc1cc(F)cc(NC(=S)NCCCN2CCOCC2)c1	2.7	6.2	-5.1	4.4	3.1	6.0	nt	nt
COc1cc(C(=O)OCCNC(=O)c2cccnc2)cc(OC)c1OC	nt	-2.4	-3.1	3.4	2.1	2.1	nt	nt
Cc1ccccc1N(CC(=O)NCC1CCCO1)C(=O)CNS(=O)(=O)c1ccc(F)cc1 (stereo not drawn)	1.6	-8.4	-5.4	-11.6	-12.2	0.8	nt	nt
COc1ccccc1-c1sc2ccccc2c1-c1ccc(OCCN2CCCCC2)cc1	nt	nt	62.1*	nt	nt	-1.9	10.1	10.2
Cc1cc(C)nc(/N=c2/ssnc2Cl)c1	27.2	3.7	71.1*	-4.8	-1.4	0.1	82.0*	1.2	Fluor interf inh=>100
SMILES	GSTO1 counter	TCR CD3 inh	Apaf-1 inh	TDP2 absorb	SIAE primary	PAD4 inh	Apaf-1 inh conf	Rh110 interf inh	others
COc1ccc(/C=N/NC(=O)c2nn(-c3ccc(Cl)cc3)c(=O)c3c(N)scc23)cc1	24.1	-1.4	53.8*	11.6	11.3	-8.6	25.7	3.5
COc1ccc(C(C[N+](=O)[O-])c2c(-c3ccccc3)cc3ccccn23)cc1OC (stereo not drawn)	3.6	8.5	-3.3	7.6	3.0	-2.9	nt	nt
CNC(=O)c1ccc(-c2sc3nc(N4CCOCC4)c4c(c3c2N)CC(C)(C)OC4)o1	2.5	1.0	7.8	11.0	3.6	0.9	nt	nt
Cc1ccccc1NC(=O)C1c2ccccc2Oc2ccccc21	6.9	-0.4	-5.9	-1.1	10.5	5.8	nt	nt
Cc1nc(C/C(=N\N)c2ccc(O)cc2O)cs1	8.3	1.5	-3.6	8.6	-3.0	-2.8	nt	nt
COc1cccc(-c2sc3ccc(OC)cc3c2-c2ccc(OCCN3CCCC3)cc2)c1	nt	nt	69.9*	nt	nt	-5.2	20.0	6.4
Cc1ccccc1NC(=S)N1CCCCCC1	nt	2.1	10.4	12.9	-0.3	nt	nt	nt
O=C(NC1CC1)C1=C[C@H](c2ccc(C(F)(F)F)cc2)C[C@H](OCCCCO)O1	-5.1	-1.1	50.3*	1.1	4.5	-2.6	3.6	9.0
Cc1ccc(NS(=O)(=O)c2ccc3c(c2)oc(=O)n3C)cc1F	32.2	0.5	7.3	-4.3	-8.3	-2.8	nt	nt
CCCCCc1cc(=O)oc2c(C(CCN(CC)CC)c3ccc(OC)cc3)c(OC)cc(OC)c12 (stereo not drawn)	-3.4	-0.6	60.6*	-15.9	0.3	-5.8	19.3	4.0
